Laboratory results reported in ChEMBL document CHEMBL4609998 (Bioorg Med Chem, 2020).
Each block holds one molecule with its values, some of them ahead of it. Calls of active or inactive are those of the source. The calls are words filed in the database; no cut-off is given here.

Columns and labels:
U-87 MG [1] = assay: Antiproliferative activity against human U87 cells assessed as reduction in cell viability at 3 to 300 uM incubated for 5 days by Prestoblue reagent based assay; assay type: functional; details: U-87MG ATCC
Outline: (§1)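 Library screen: U87 (1 × 10^3/well) and T98 (5 × 10^2/well) cells seeded 48 h ahead, then exposed for 5 d to three concentrations (3, 30 and 300 μM). Viability by PrestoBlue; EC50 derived from the resulting dose-response curves. Means of three independent experiments in triplicate.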

U-87 MG [2] = assay: Antiproliferative activity against human U87 cells assessed as reduction in cell viability incubated for 5 days by Prestoblue reagent based assay; assay type: functional, U-87MG ATCC; details: 120 h
Outline: (§2)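 Glioma lines in DMEM/10% FBS/2 mM glutamine: U87 at 1 × 10^3 and T98 at 5 × 10^2 cells/well, incubated 48 h, then treated over 1–30,000 nM for 5 d. PrestoBlue viability; EC50 calculated from dose-response curves. Mean ± SEM, 3 independent experiments in triplicate.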

T98 [3] = assay: Antiproliferative activity against human T98 cells assessed as reduction in cell viability at 3 to 300 uM incubated for 5 days by Prestoblue reagent based assay; assay type: functional; outline: as §1
T98 [4] = assay: Antiproliferative activity against human T98 cells assessed as reduction in cell viability incubated for 5 days by Prestoblue reagent based assay; assay type: functional; details: T98, 120 h; outline: as §2
T98 [5] = assay: Antiproliferative activity against human T98 cells assessed as reduction in cell viability at 1 to 30000 nM incubated for 5 days by Prestoblue reagent based assay; assay type: functional; outline: as §2
U-87 MG [6] = assay: Antiproliferative activity against human U87 cells assessed as reduction in cell viability at 1 to 30000 nM incubated for 5 days by Prestoblue reagent based assay; assay type: functional; details: U-87MG ATCC; outline: as §2
U-87 MG [7] = assay: Antiproliferative activity against human U87 cells assessed as reduction in cell viability at 1 to 1000 nM incubated for 5 days by Prestoblue reagent based assay; assay type: functional; details: U-87MG ATCC
Outline: (§3)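 U87 (1 × 10^3/well) or T98 (5 × 10^2/well) cells, grown in DMEM with 10% FBS and 2 mM glutamine, plated 48 h before dosing at 1–1,000 nM. Viability read with PrestoBlue at day 5; EC50 values taken from dose-response curves. Mean ± SEM, three independent experiments in triplicate.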

T98 [8] = assay: Antiproliferative activity against human T98 cells assessed as reduction in cell viability at 1 to 1000 nM incubated for 5 days by Prestoblue reagent based assay; assay type: functional; outline: as §3
U-87 MG [9] = assay: Synergistic antiproliferative activity against human U87 cells assessed as reduction in cell viability at 10 to 1000 nM in presence of GDC0941 incubated for 5 days by Prestoblue reagent based assay; assay type: functional; details: U-87MG ATCC
T98 [10] = assay: Synergistic antiproliferative activity against human T98 cells assessed as reduction in cell viability at 10 to 1000 nM in presence of GDC0941 incubated for 5 days by Prestoblue reagent based assay; assay type: functional
Homo sapiens = species on record: Homo sapiens; assay: Antiproliferative activity against human G317 cell spheroid assessed as reduction in cell viability incubated for 8 days; assay type: functional
Outline: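 G317 patient-derived glioma cells (4 × 10^3) spun into ultra-low attachment round-bottom wells (1000g, 4 °C, 10 min), left 2 days to form spheroids, then exposed to inhibitors at 4 concentrations from 10 nM to 10 μM for 8 days. Imaged on day 10; spheroid area quantified by image analysis. Mean ± SEM of 6 spheroids from two cultures.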

T98 [11] = assay: Synergistic antiproliferative activity against human T98 cells assessed as reduction in cell viability at 100 nM in presence of GDC0941 incubated for 5 days by Prestoblue reagent based assay; assay type: functional

Compound: Nc1ncnc2c1c(-c1cnc3[nH]ccc3c1)nn2CC1CCCC1
- inhibition (T98 [5]): Active
- inhibition (U-87 MG [6]): Active

Compound: CNc1ncc2c(-c3ccc4oc(N)nc4c3)nn(CC3CCCC3)c2n1
- inhibition (T98 [5]): Active
- inhibition (U-87 MG [6]): Active

Compound: Nc1nc2cc(-c3nn(CC4CCCC4)c4ncnc(N)c34)ccc2o1
- inhibition (U-87 MG [7]): Active
- inhibition (U-87 MG [1]): Active
- inhibition (T98 [3]): Active
- inhibition (T98 [8]): Active
- Activity (U-87 MG [9]): Active
- Activity (T98 [10]): Active
- inhibition (Homo sapiens): Dose-dependent effect

Compound: CC(C)n1nc(-c2ccc3oc(N)nc3c2)c2c(N)ncnc21
- inhibition (Homo sapiens): Dose-dependent effect

Compound: CCc1c2c(nc3ccc(O)cc13)-c1cc3c(c(=O)n1C2)COC(=O)[C@]3(O)CC
- inhibition (Homo sapiens): Dose-dependent effect

Continued, in another order:

- EC50 (U-87 MG [2]): 100 to 150 nM
Compound: Nc1nc2cc(-c3nn(CC4CCCO4)c4ncnc(N)c34)ccc2o1 (stereo unspecified)
- inhibition (U-87 MG [1]): Active
- inhibition (T98 [3]): Active
- EC50 (T98 [4]): 100 to 150 nM

- EC50 (U-87 MG [2]): 100 to 150 nM
Compound: COC(Cn1nc(-c2ccc3oc(N)nc3c2)c2c(N)ncnc21)OC
- inhibition (U-87 MG [1]): Active
- inhibition (T98 [3]): Active
- EC50 (T98 [4]): 100 to 150 nM

- EC50 (U-87 MG [2]): 100 to 150 nM
Compound: Nc1nc2cc(-c3nn(CC4OCCO4)c4ncnc(N)c34)ccc2o1
- inhibition (U-87 MG [1]): Active
- inhibition (T98 [3]): Active
- EC50 (T98 [4]): 100 to 150 nM

- EC50 (U-87 MG [2]): 100 to 150 nM
Compound: Nc1nc2cc(-c3nn(C[C@@H]4CCCO4)c4ncnc(N)c34)ccc2o1
- inhibition (U-87 MG [1]): Active
- inhibition (T98 [3]): Active
- EC50 (T98 [4]): 100 to 150 nM

- EC50 (U-87 MG [2]): 100 to 150 nM
Compound: CCOC(Cn1nc(-c2ccc3oc(N)nc3c2)c2c(N)ncnc21)OCC
- inhibition (U-87 MG [7]): Active
- inhibition (U-87 MG [1]): Active
- Activity (T98 [11]): Active
- inhibition (T98 [3]): Active
- inhibition (T98 [8]): Active
- EC50 (T98 [4]): 100 to 150 nM
- inhibition (Homo sapiens): Dose-dependent effect

- EC50 (U-87 MG [2]): 100 to 150 nM
Compound: Nc1nc2cc(-c3nn(C[C@H]4CCCO4)c4ncnc(N)c34)ccc2o1
- inhibition (U-87 MG [1]): Active
- inhibition (T98 [3]): Active
- EC50 (T98 [4]): 100 to 150 nM
